Experiments:
[1] = In vivo protection from compound 48/80 induced lethality test in rats 1 hour after subcutaneous administration.; assay type: functional; conditions: Rattus norvegicus, sc
Method in brief: (§1)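 Male inbred Wistar rats (240-260 g), fasted overnight, held at 21 ± 1 °C and 65 ± 5% RH. Dosed sc or orally, vehicle 0.9% NaCl. Endpoint is survival at 4 h. ED50 by Finney from 5 rats per dose, at least 3 doses from a geometric series 0.0025-40 mg/kg. Estimated ED50 uses at least 2 rats per dose.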

[2] = In vivo anti-histaminic protection from 48/80 induced lethality in rats 2 hours after oral administration; assay type: functional; conditions: Rattus norvegicus; method in brief: as §1
Cavia porcellus [3] = test: Protection against intravenous histamine lithality in Guinea pigs 3 hour after oral administration; assay type: functional; conditions: for ED50: read-out: PD50
Method in brief: (§2)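 Male albino guinea pigs (280-360 g) given oral doses in 2-fold increments 3, 24 or 48 h before iv histamine dihydrochloride 1.25 mg/kg. Protection is survival at 1 h. PD50 by Finney from 4-6 animals per dose and time point, at least 3 doses from a geometric series 0.0025-5 mg/kg. Estimated PD50 uses at least 2 animals per dose.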

[4] = In vivo anti-histaminic protection from 48/80 induced lethality in rats 2 hour after oral administration.; assay type: functional; conditions: Rattus norvegicus; method in brief: as §1
Cavia porcellus [5] = test: Protection against intravenous histamine lithality in Guinea pigs 24 hour after oral administration; assay type: functional; conditions: for ED50: read-out: PD50; method in brief: as §2
[6] = molecular target: Histamine H1 receptor (Cavia porcellus) (UniProt P31389); test: In vitro inhibition of histamine(H1) induced contraction of guinea pig ileum.; assay type: functional, tissue-based
Histamine H1 receptor (Cavia porcellus), sequence (P31389 whole entry): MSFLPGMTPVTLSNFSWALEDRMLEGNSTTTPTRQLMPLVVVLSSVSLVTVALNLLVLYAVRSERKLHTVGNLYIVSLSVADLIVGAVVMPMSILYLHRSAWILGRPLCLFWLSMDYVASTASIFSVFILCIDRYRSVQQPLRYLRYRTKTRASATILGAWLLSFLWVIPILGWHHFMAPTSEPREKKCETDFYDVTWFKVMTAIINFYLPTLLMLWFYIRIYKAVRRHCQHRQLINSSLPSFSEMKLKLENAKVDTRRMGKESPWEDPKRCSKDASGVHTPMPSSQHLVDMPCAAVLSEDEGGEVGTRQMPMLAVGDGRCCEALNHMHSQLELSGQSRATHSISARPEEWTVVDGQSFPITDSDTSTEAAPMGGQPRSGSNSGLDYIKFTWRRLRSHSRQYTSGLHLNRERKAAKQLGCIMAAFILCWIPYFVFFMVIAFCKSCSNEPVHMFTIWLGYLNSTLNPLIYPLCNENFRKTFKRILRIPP
Method in brief: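 Isolated guinea pig ileum in a bath. Cumulative histamine curves every 5 min, logarithmically increasing doses (5.4 × 10^-8, 1.6 × 10^-7, 5.4 × 10^-7 M, ...) until maximal contraction. Repeated after 5 min antagonist contact, then washout and two further curves. Highest test dose normally 0.04 mg/L. A10 = antagonist concentration giving a 10-fold rightward shift of the histamine curve.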

[7] = In vivo anti-histaminic protection from 48/80 induced lethality in rats 1 hour after subcutaneous administration.; assay type: functional; conditions: Rattus norvegicus, sc; method in brief: as §1
Cavia porcellus [8] = test: Protection against intravenous histamine lithality in Guinea pigs 48 hour after oral administration; assay type: functional; conditions: read-out: PD50; method in brief: as §2

Structure (SMILES): Cc1ccc(Cn2c(N(C)C3CCN(CCc4ccccc4)CC3)nc3ccccc32)cc1
- ED50 [1]: 2.5 mg/kg

Structure (SMILES): CN(C)CCC(c1ccc(Cl)cc1)c1ccccn1 (stereo not drawn) [CHLORPHENIRAMINE]
- ED50 [1]: 0.77 mg/kg
- ED50 [2]: 37.4 mg/kg

Structure (SMILES): O=c1[nH]c2ccccc2n1CCCN1CCN(C(c2ccccc2)c2ccccc2)CC1 [OXATOMIDE]
- PD 50 (Cavia porcellus [3]): 0.18 mg/kg
- ED50 [4]: 5.37 mg/kg
- PD 50 (Cavia porcellus [5]): >5 mg/kg

Structure (SMILES): C=CCN1CCC(Nc2nc3ccccc3n2Cc2ccccc2)CC1
- ED50 [1]: 0.63 mg/kg
- ED50 [2]: 0.63 mg/kg

Structure (SMILES): CN(C)CCOC(c1ccccc1)c1ccccc1 [DIPHENHYDRAMINE]
- ED50 (Cavia porcellus [3]): > 2.5 mg/kg
- ED50 [1]: 4 mg/kg
- ED50 [2]: 37.4 mg/kg
- A10 [6]: 0.66 mg/L

Structure (SMILES): CC(c1ccccc1)N1CCC(Nc2nc3ccccc3n2Cc2ccccc2)CC1 (stereo not drawn)
- ED50 [1]: 1.25 mg/kg
- ED50 [2]: > 2.5 mg/kg

Structure (SMILES): CCn1nnn(CCN2CCC(Nc3nc4ccccc4n3Cc3ccccc3)CC2)c1=O
- ED50 [1]: 0.31 mg/kg
- ED50 [2]: > 2.5 mg/kg

Structure (SMILES): CCCCN(c1nc2ccccc2[nH]1)C1CCN(CCc2ccccc2)CC1
- ED50 [1]: 2.5 mg/kg

Structure (SMILES): c1ccc(Cn2c(NC3CCN(C4CCCCC4)CC3)nc3ccccc32)cc1
- ED50 [4]: > 2.5 mg/kg
- ED50 [7]: 0.63 mg/kg

Structure (SMILES): CN(c1nc2ccccc2n1Cc1ccccc1)C1CCN(CCc2ccccc2)CC1
- ED50 [1]: 2.5 mg/kg

Structure (SMILES): c1ccc(CCN2CCC(Nc3nc4ccccc4n3Cc3ccccn3)CC2)cc1
- ED50 (Cavia porcellus [3]): 0.12 mg/kg
- ED50 (Cavia porcellus [8]): > 0.16 mg/kg
- ED50 [1]: 0.16 mg/kg
- ED50 [2]: 2.5 mg/kg
- ED50 (Cavia porcellus [5]): 0.12 mg/kg

Structure (SMILES): CCCCn1c(N(C)C2CCN(CCc3ccccc3)CC2)nc2ccccc21
- ED50 [1]: 2.5 mg/kg

Structure (SMILES): CCn1c(NC2CCN(CCc3ccccc3)CC2)nc2ccccc21
- ED50 [1]: 2.5 mg/kg

Structure (SMILES): CCCCN1CCC(Nc2nc3ccccc3n2Cc2ccccc2)CC1
- ED50 [4]: > 2.5 mg/kg
- ED50 [7]: 0.31 mg/kg

Structure (SMILES): CN1CCC(Nc2nc3ccccc3n2C)CC1
- ED50 [1]: > 2.5 mg/kg

Structure (SMILES): c1ccc(CCN2CCC(Nc3nc4ccccc4n3Cc3ccccc3)CC2)cc1
- ED50 (Cavia porcellus [3]): 0.25 mg/kg
- ED50 (Cavia porcellus [8]): 0.25 mg/kg
- ED50 [2]: 3.5 mg/kg
- ED50 (Cavia porcellus [5]): 0.35 mg/kg

Structure (SMILES): COc1ccccc1CCN1CCC(Nc2nc3ccccc3n2Cc2ccccc2)CC1
- ED50 [1]: 0.63 mg/kg
- ED50 [2]: 1.25 mg/kg

Structure (SMILES): Clc1ccc(Cn2c(NC3CCN(CCc4ccccc4)CC3)nc3ccccc32)cc1
- ED50 [1]: 2.5 mg/kg

Structure (SMILES): CC(c1ccc(F)cc1)n1c(NC2CCN(CCc3ccccc3)CC2)nc2ccccc21 (stereo not drawn)
- ED50 [1]: 1.25 mg/kg
- ED50 [2]: > 2.5 mg/kg

Structure (SMILES): FC(F)(F)c1cccc(CCN2CCC(Nc3nc4ccccc4n3Cc3ccccc3)CC2)c1
- ED50 [1]: 2.5 mg/kg

Structure (SMILES): CC(c1ccccc1)n1c(NC2CCN(CCc3ccccc3)CC2)nc2ccccc21 (stereo not drawn)
- ED50 [1]: 2.5 mg/kg

Structure (SMILES): OC(COc1ccccc1)CN1CCC(Nc2nc3ccccc3n2Cc2ccccc2)CC1 (stereo not drawn)
- ED50 (Cavia porcellus [3]): 0.35 mg/kg
- ED50 (Cavia porcellus [8]): > 0.6 mg/kg
- ED50 [1]: 1.25 mg/kg
- ED50 [2]: 0.63 mg/kg
- ED50 (Cavia porcellus [5]): 0.6 mg/kg

Structure (SMILES): N#CC1(c2ccccc2)CCC(N2CCC(Nc3nc4ccccc4n3Cc3ccccc3)CC2)CC1 (stereo not drawn)
- ED50 [1]: 2.5 mg/kg

Structure (SMILES): Brc1ccc(Cn2c(NC3CCN(CCc4ccccc4)CC3)nc3ccccc32)cc1
- ED50 [1]: 1.25 mg/kg

Structure (SMILES): CCOc1ccc(CCN2CCC(Nc3nc4ccccc4n3Cc3ccccc3)CC2)cc1
- ED50 [1]: 1.25 mg/kg
- ED50 [2]: 0.63 mg/kg

Structure (SMILES): CCn1c(N(Cc2ccccc2)C2CCN(CCc3ccccc3)CC2)nc2ccccc21
- ED50 [1]: > 2.5 mg/kg

Structure (SMILES): c1ccc(Cn2c(NC3CCN(CC4COc5ccccc5O4)CC3)nc3ccccc32)cc1 (stereo not drawn)
- ED50 [1]: 2.5 mg/kg

Structure (SMILES): CN(c1nc2ccccc2n1Cc1ccc(F)cc1)C1CCN(CCc2ccccc2)CC1
- ED50 [1]: 1.25 mg/kg
- ED50 [2]: 1.25 mg/kg

Structure (SMILES): Fc1ccccc1Cn1c(NC2CCN(CCc3ccccc3)CC2)nc2ccccc21
- ED50 [1]: 1.25 mg/kg
- ED50 [2]: 2.5 mg/kg

Structure (SMILES): Fc1ccc(CN2CCC(Nc3nc4ccccc4n3Cc3ccccc3)CC2)cc1
- ED50 [1]: 2.5 mg/kg

Structure (SMILES): c1ccc(CCCN2CCC(Nc3nc4ccccc4n3Cc3ccccc3)CC2)cc1
- ED50 (Cavia porcellus [3]): 0.35 mg/kg
- ED50 (Cavia porcellus [8]): > 0.6 mg/kg
- ED50 [1]: 2.5 mg/kg
- ED50 (Cavia porcellus [5]): 0.35 mg/kg

Structure (SMILES): CC(Cn1c(NC2CCN(CCc3ccccc3)CC2)nc2ccccc21)c1ccccc1 (stereo not drawn)
- ED50 [1]: 2.5 mg/kg

Structure (SMILES): c1ccc(Cn2c(NC3CCN(CCCOc4ccccc4)CC3)nc3ccccc32)cc1
- ED50 [1]: 0.63 mg/kg
- ED50 [2]: 0.63 mg/kg

Structure (SMILES): COc1ccc(CCN2CCC(Nc3nc4ccccc4n3Cc3ccccc3)CC2)cc1
- ED50 (Cavia porcellus [3]): 0.25 mg/kg
- ED50 (Cavia porcellus [8]): 0.16 mg/kg
- ED50 [1]: 1.25 mg/kg
- ED50 [2]: 0.63 mg/kg
- ED50 (Cavia porcellus [5]): 0.08 mg/kg

Structure (SMILES): Fc1ccc(Cn2c(NC3CCN(CCc4ccccc4)CC3)nc3ccccc32)cc1
- ED50 (Cavia porcellus [3]): 0.45 mg/kg
- ED50 (Cavia porcellus [8]): 0.12 mg/kg
- ED50 [1]: 0.31 mg/kg
- ED50 [2]: 0.63 mg/kg
- ED50 (Cavia porcellus [5]): 0.08 mg/kg

Structure (SMILES): CN1CCC(Nc2nc3ccccc3n2Cc2ccccc2)CC1
- ED50 [4]: > 2.5 mg/kg
- ED50 [7]: 0.31 mg/kg

Structure (SMILES): Oc1nc2ccccc2n1CCN1CCC(Nc2nc3ccccc3n2Cc2ccccc2)CC1
- ED50 (Cavia porcellus [3]): 0.35 mg/kg
- ED50 [1]: 0.31 mg/kg
- ED50 [2]: 2.5 mg/kg
- ED50 (Cavia porcellus [5]): > 0.6 mg/kg

Structure (SMILES): CCCCCn1c(NC2CCN(CCc3ccccc3)CC2)nc2ccccc21
- ED50 [1]: 2.5 mg/kg

Structure (SMILES): Oc1nc2ccccc2n1CCCN1CCC(Nc2nc3ccccc3n2Cc2ccccc2)CC1
- ED50 (Cavia porcellus [3]): 0.16 mg/kg
- ED50 (Cavia porcellus [8]): > 0.6 mg/kg
- ED50 [1]: 1.25 mg/kg
- ED50 [2]: 2.5 mg/kg
- ED50 (Cavia porcellus [5]): 0.6 mg/kg

Structure (SMILES): C(=C\c1ccccc1)/CN1CCC(Nc2nc3ccccc3n2Cc2ccccc2)CC1
- ED50 [1]: 1.25 mg/kg
- ED50 [2]: > 2.5 mg/kg

Structure (SMILES): COc1cccc(CCN2CCC(Nc3nc4ccccc4n3Cc3ccccc3)CC2)c1
- ED50 [1]: 0.63 mg/kg
- ED50 [2]: 0.31 mg/kg

Structure (SMILES): c1ccc(Cn2c(NC3CCN(CCc4cccs4)CC3)nc3ccccc32)cc1
- ED50 [1]: 0.63 mg/kg

Structure (SMILES): COc1cc(CCN2CCC(Nc3nc4ccccc4n3Cc3ccccc3)CC2)cc(OC)c1OC
- ED50 [1]: 0.63 mg/kg
- ED50 [2]: 1.25 mg/kg

Structure (SMILES): COc1ccc(CCN2CCC(Nc3nc4ccccc4n3Cc3ccccc3)CC2)cc1OC
- ED50 [1]: 1.25 mg/kg
- ED50 [2]: > 2.5 mg/kg

Structure (SMILES): CN1CCC(=C2c3ccccc3CCc3cccnc32)CC1 [AZATADINE]
- ED50 (Cavia porcellus [3]): 0.014 mg/kg
- ED50 (Cavia porcellus [8]): > 2.5 mg/kg
- ED50 [1]: 0.049 mg/kg
- ED50 [2]: 0.48 mg/kg
- ED50 (Cavia porcellus [5]): 1.36 mg/kg

Structure (SMILES): Cc1ccc(Cn2c(NC3CCN(CCc4ccccc4)CC3)nc3ccccc32)cc1
- ED50 [1]: 1.25 mg/kg
- ED50 [2]: 2.5 mg/kg

Structure (SMILES): CN(c1nc2ccccc2n1Cc1ccc(Br)cc1)C1CCN(CCc2ccccc2)CC1
- ED50 [1]: 2.5 mg/kg

Structure (SMILES): O=C(CCCN1CCC(Nc2nc3ccccc3n2Cc2ccccc2)CC1)c1ccc(F)cc1
- ED50 [1]: 2.5 mg/kg

Structure (SMILES): CCCCn1c(NC2CCN(CCc3ccccc3)CC2)nc2ccccc21
- ED50 [1]: 2.5 mg/kg

Structure (SMILES): CCn1c(N(C)C2CCN(CCc3ccccc3)CC2)nc2ccccc21
- ED50 [1]: 0.63 mg/kg
- ED50 [2]: > 2.5 mg/kg

Structure (SMILES): c1ccc(CCN2CCC(Nc3nc4ccccc4n3CCc3ccccc3)CC2)cc1
- ED50 [1]: > 2.5 mg/kg

Structure (SMILES): Clc1ccc(CCN2CCC(Nc3nc4ccccc4n3Cc3ccccc3)CC2)cc1
- ED50 [1]: 2.5 mg/kg

Structure (SMILES): Cc1cccc(CCN2CCC(Nc3nc4ccccc4n3Cc3ccccc3)CC2)c1
- ED50 [1]: 1.25 mg/kg
- ED50 [2]: 2.5 mg/kg

Structure (SMILES): Fc1ccc(CCN2CCC(Nc3nc4ccccc4n3Cc3ccccc3)CC2)cc1
- ED50 [1]: 1.25 mg/kg
- ED50 [2]: > 2.5 mg/kg
